ChEMBL document CHEMBL1136025, “Inhibition of ADP-triggered blood platelet aggregation by diadenosine polyphosphate analogues” (Bioorg Med Chem Lett, 2002)

Organism: Homo sapiens
Test: The inhibitory concentration for the inhibition of ADP-Triggered Blood Platelet Aggregation
Type: functional
Summary of the method: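 Human citrated PRP from unmedicated healthy donors (200g, 10 min, rt spin); PPP from 1000g, 20 min. Serial dilutions in phosphate buffer pH 7.4 preincubated with PRP 30 min at rt, then ADP added. Aggregation followed 10 min at 37 °C, absorbance 595 nm every 30 s with shaking; buffer and PPP-only controls; AMP as positive control.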

In the case of Nc1ncnc2c1ncn2[C@@H]1O[C@H](COP(O)(=S)OC(C(=O)O)C(OP(O)(=S)OC[C@H]2O[C@@H](n3cnc4c(N)ncnc43)[C@H](O)[C@@H]2O)C(=O)O)[C@@H](O)[C@H]1O (stereo partly specified), the IC50 is reported as 75 µM.
Nc1ncnc2c1ncn2[C@@H]1O[C@H](COP(=O)(O)OCP(=O)(O)COP(=O)(O)OC[C@H]2O[C@@H](n3cnc4c(N)ncnc43)[C@H](O)[C@@H]2O)[C@@H](O)[C@H]1O gave an IC50 of 80 µM.
Nc1ncnc2c1ncn2[C@@H]1O[C@H](COP(O)(=S)OCC(OP(O)(O)=S)OP(O)(=S)OC[C@H]2O[C@@H](n3cnc4c(N)ncnc43)[C@H](O)[C@@H]2O)[C@@H](O)[C@H]1O (stereo partly specified) was tested, and the IC50 was over 160 µM.
In the case of Nc1ncnc2c1ncn2[C@@H]1O[C@H](COP(O)(=S)OCP(=O)(O)COP(O)(=S)OC[C@H]2O[C@@H](n3cnc4c(N)ncnc43)[C@H](O)[C@@H]2O)[C@@H](O)[C@H]1O (stereo partly specified), the IC50 is reported as 40 µM.
In the case of Nc1ncnc2c1ncn2[C@@H]1O[C@H](COP(=S)(S)OCP(=O)(O)COP(=S)(S)OC[C@H]2O[C@@H](n3cnc4c(N)ncnc43)[C@H](O)[C@@H]2O)[C@@H](O)[C@H]1O (stereo partly specified), the IC50 is reported as 10 µM.
With Nc1ncnc2c1ncn2[C@@H]1O[C@H](COP(O)(=S)OCP(=O)(O)COP(O)(O)=S)[C@@H](O)[C@H]1O (stereo partly specified) the IC50 was 13 µM.
